Measurements taken from ChEMBL document CHEMBL1811906, “Synthesis and evaluation of strand and turn modified ring-extended gramicidin S derivatives” (Bioorg Med Chem, 2011).
≈ marks a conversion by molar mass, not a printed value. Residues, ends and D or L forms follow the SMILES beside them.

Columns and labels:
[1] = tested on: Staphylococcus aureus; assay: Antimicrobial activity against Staphylococcus aureus ATCC 29213 after 24 hrs by broth dilution method; type: functional; conditions: ATCC 29213, 24 h
Outline: (§1)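 Strains stored at −70 °C, grown at 30 °C on blood agar, suspended in physiological saline to OD595 0.1, diluted 10× in saline. 2 µL inoculum added to 100 µL nutrient broth with yeast extract. Peptides dissolved in ethanol (4 g/L), diluted in water (1 g/L), then two-fold in broth (64 to 1 mg/L). Incubated at 30 °C; MIC read as lowest concentration inhibiting growth at 24 h.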

[2] = tested on: Escherichia coli; assay: Antimicrobial activity against Escherichia coli ATCC 25922 after 24 hrs by broth dilution method; type: functional; conditions: ATCC 25922, 24 h; outline: as §1
[3] = tested on: Proteus mirabilis; assay: Antimicrobial activity against Proteus mirabilis 1190901236 after 24 hrs by broth dilution method; type: functional; conditions: Proteus mirabilis, 1190901236, 24 h; outline: as §1
[4] = tested on: Pseudomonas aeruginosa; assay: Antimicrobial activity against Pseudomonas aeruginosa ATCC 27853 after 24 hrs by broth dilution method; type: functional; conditions: ATCC 27853, 24 h; outline: as §1
[5] = tested on: Enterococcus faecalis; assay: Antimicrobial activity against Enterococcus faecalis ATCC 29212 after 24 hrs by broth dilution method; type: functional; conditions: ATCC 29212, 24 h; outline: as §1
[6] = Toxicity in human erythrocytes assessed as hemolytic activity after 4 hrs; type: cell-based; conditions: erythrocyte
Outline: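 Heparinized fresh blood spun at 1000 g, 10 °C; erythrocytes washed three times in 0.85% saline and diluted to 1/25 packed volume. Peptide stocks 1.5 mM in 30% DMSO/saline, serially two-fold diluted in saline. Cells added, then incubated 4 h at 37 °C and centrifuged. Supernatant A405 read against 1% Triton X-100 as full lysis; single experiment run in triplicate.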

[7] = tested on: Klebsiella pneumoniae; assay: Antimicrobial activity against Klebsiella pneumoniae 1190901525 after 24 hrs by broth dilution method; type: functional; conditions: Klebsiella pneumoniae, 1190901525, 24 h; outline: as §1
[8] = tested on: Enterobacter cloacae; assay: Antimicrobial activity against Enterobacter cloacae 1190900252 after 24 hrs by broth dilution method; type: functional; conditions: Enterobacter cloacae, 1190900252, 24 h; outline: as §1
[9] = tested on: Bacillus cereus; assay: Antimicrobial activity against Bacillus cereus ATCC 11778 after 24 hrs by broth dilution method; type: functional; conditions: ATCC 11778, 24 h; outline: as §1
[10] = tested on: Staphylococcus epidermidis; assay: Antimicrobial activity against Staphylococcus epidermidis ATCC 12228 after 24 hrs by broth dilution method; type: functional; conditions: ATCC 12228, 24 h; outline: as §1

| SMILES | MIC [1] [µg/mL] | MIC [2] [µg/mL] | MIC [3] [µg/mL] | MIC [4] [µg/mL] | MIC [5] [µg/mL] | MIC [7] [µg/mL] | MIC [8] [µg/mL] | MIC [9] [µg/mL] | MIC [10] [µg/mL] | HD100 [6] [µM] |
| --- | --- | --- | --- | --- | --- | --- | --- | --- | --- | --- |
| CC(C)C[C@@H]1NC(=O)[C@H](CCCN)NC(=O)[C@H](C(C)C)NC(=O)[C@@H]2CCCN2C(=O)[C@@H](Cc2ccccc2)NC(=O)[C@H](CC(C)C)NC(=O)[C@H](CCCN)NC(=O)[C@H](C(C)C)NC(=O)[C@H](CCCN)NC(=O)[C@H](CC(C)C)NC(=O)[C@@H]2CCCN2C(=O)[C@@H](Cc2ccccc2)NC(=O)[C@H](C(C)C)NC(=O)[C@H](CCCN)NC1=O | 16 (≈ 10.1 µM) | 32 (≈ 20.2 µM) | > 64 | 64 (≈ 40.5 µM) | 8 (≈ 5.06 µM) | 64 (≈ 40.5 µM) | 64 (≈ 40.5 µM) | 16 (≈ 10.1 µM) | 8 (≈ 5.06 µM) | 3.9 |
| CC(C)C[C@@H]1NC(=O)[C@H](CCCN)NC(=O)[C@H](C(C)C)NC(=O)[C@@H]2CCCN2C(=O)[C@@H](Cc2ccccc2)NC(=O)[C@H](CC(C)C)NC(=O)[C@H](CCCN)NC(=O)[C@H](C(C)C)NC(=O)[C@H](CCCN)NC(=O)[C@H](CC(C)C)NC(=O)[C@@H]2O[C@H](CNC(=O)[C@H](C(C)C)NC(=O)[C@H](CCCN)NC1=O)[C@@H](OCc1ccccc1)[C@@H]2OCc1ccccc1 | 4 (≈ 2.38 µM) | 16 (≈ 9.54 µM) | > 64 | 16 (≈ 9.54 µM) | 8 (≈ 4.77 µM) | 32 (≈ 19.1 µM) | 32 (≈ 19.1 µM) | 2 (≈ 1.19 µM) | 4 (≈ 2.38 µM) | 15.6 |
| CC(C)C[C@@H]1NC(=O)[C@H](CCCN)NC(=O)[C@H](C(C)C)NC(=O)[C@@H]2CCCN2C(=O)[C@@H](Cc2ccccc2)NC(=O)[C@H](CC(C)C)NC(=O)[C@H](CCCN)NC(=O)[C@H](C(C)C)NC(=O)[C@H](CCCN)NC(=O)[C@H](CC(C)C)NC(=O)[C@@H]2O[C@H](CNC(=O)[C@H](C(C)C)NC(=O)[C@@H](CCCN)NC1=O)[C@@H](OCc1ccccc1)[C@@H]2OCc1ccccc1 | 8 (≈ 4.77 µM) | 32 (≈ 19.1 µM) | > 64 | 64 (≈ 38.2 µM) | 16 (≈ 9.54 µM) | 32 (≈ 19.1 µM) | 32 (≈ 19.1 µM) | 8 (≈ 4.77 µM) | 8 (≈ 4.77 µM) | 500 |
| CC(C)C[C@@H]1NC(=O)[C@H](CCCN)NC(=O)[C@H](C(C)C)NC(=O)[C@@H]2CCCN2C(=O)[C@@H](Cc2ccccc2)NC(=O)[C@H](CC(C)C)NC(=O)[C@H](CCCN)NC(=O)[C@H](C(C)C)NC(=O)[C@H](CCCN)NC(=O)[C@H](CC(C)C)NC(=O)[C@@H]2O[C@H](CNC(=O)[C@H](C(C)C)NC(=O)[C@@H](CCCN)NC1=O)[C@@H](OCc1ccccc1)[C@@H]2O | 16 (≈ 10.1 µM) | 32 (≈ 20.2 µM) | > 64 | 64 (≈ 40.3 µM) | 32 (≈ 20.2 µM) | 32 (≈ 20.2 µM) | 32 (≈ 20.2 µM) | 8 (≈ 5.04 µM) | 8 (≈ 5.04 µM) | 500 |
| CC(C)C[C@@H]1NC(=O)[C@H](CCCN)NC(=O)[C@H](C(C)C)NC(=O)[C@@H]2CCCN2C(=O)[C@@H](Cc2ccccc2)NC(=O)[C@H](CC(C)C)NC(=O)[C@H](CCCN)NC(=O)[C@H](C(C)C)NC(=O)[C@H](CCCN)NC(=O)[C@H](CC(C)C)NC(=O)[C@@H]2O[C@H](CNC(=O)[C@H](C(C)C)NC(=O)[C@@H](CCCN)NC1=O)[C@@H](O)[C@@H]2O | > 64 | 64 (≈ 42.8 µM) | > 64 | > 64 | > 64 | > 64 | 64 (≈ 42.8 µM) | 64 (≈ 42.8 µM) | 16 (≈ 10.7 µM) | > 500 |
| CC(C)C[C@@H]1NC(=O)[C@H](CCCCN)NC(=O)[C@H](C(C)C)NC(=O)[C@@H]2CCCN2C(=O)[C@@H](Cc2ccc(O)cc2)NC(=O)[C@H](CC(C)C)NC(=O)[C@H](CCCCN)NC(=O)[C@H](C(C)C)NC(=O)[C@H](CCCCN)NC(=O)[C@H](CC(C)C)NC(=O)[C@@H]2CCCN2C(=O)[C@@H](Cc2ccc(O)cc2)NC(=O)[C@H](C(C)C)NC(=O)[C@H](CCCCN)NC1=O (HELM PEPTIDE1{K.L.K.V.[dY].P.L.K.V.K.L.[dY].P.V}$PEPTIDE1,PEPTIDE1,1:R1-14:R2$$$V2.0) | > 64 | > 64 | > 64 | > 64 | 32 (≈ 19.2 µM) | > 64 | > 64 | 32 (≈ 19.2 µM) | 64 (≈ 38.3 µM) | 3.9 |
| CC(C)C[C@@H]1NC(=O)[C@H](CCCCN)NC(=O)[C@H](C(C)C)NC(=O)[C@@H]2CCCN2C(=O)[C@@H](Cc2ccc(O)cc2)NC(=O)[C@H](CC(C)C)NC(=O)[C@H](CCCCN)NC(=O)[C@H](C(C)C)NC(=O)[C@H](CCCCN)NC(=O)[C@H](CC(C)C)NC(=O)[C@@H]2CCCN2C(=O)[C@@H](Cc2ccc(O)cc2)NC(=O)[C@H](C(C)C)NC(=O)[C@@H](CCCCN)NC1=O (HELM PEPTIDE1{K.L.[dK].V.[dY].P.L.K.V.K.L.[dY].P.V}$PEPTIDE1,PEPTIDE1,1:R1-14:R2$$$V2.0) | 64 (≈ 38.3 µM) | 64 (≈ 38.3 µM) | > 64 | > 64 | 64 (≈ 38.3 µM) | 64 (≈ 38.3 µM) | 64 (≈ 38.3 µM) | 16 (≈ 9.58 µM) | 8 (≈ 4.79 µM) | 500 |
| CC(C)C[C@@H]1NC(=O)[C@H](CCCN)NC(=O)[C@H](C(C)C)NC(=O)[C@@H]2CCCN2C(=O)[C@@H](Cc2ccccc2)NC(=O)[C@H](CC(C)C)NC(=O)[C@H](CCCN)NC(=O)[C@H](C(C)C)NC(=O)[C@@H]2CCCN2C(=O)[C@@H](Cc2ccccc2)NC1=O [GRAMICIDIN S] (HELM PEPTIDE1{L.[dF].P.V.[Orn].L.[dF].P.V.[Orn]}$PEPTIDE1,PEPTIDE1,1:R1-10:R2$$$V2.0) | 4 (≈ 3.5 µM) | 32 (≈ 28 µM) | > 64 | 64 (≈ 56.1 µM) | 8 (≈ 7.01 µM) | 64 (≈ 56.1 µM) | 64 (≈ 56.1 µM) | 4 (≈ 3.5 µM) | 4 (≈ 3.5 µM) | 62.5 |

Further compounds by falling MIC [1], results first:

| MIC [1] [µg/mL] | MIC [2] [µg/mL] | MIC [3] [µg/mL] | MIC [4] [µg/mL] | MIC [5] [µg/mL] | MIC [7] [µg/mL] | MIC [8] [µg/mL] | MIC [9] [µg/mL] | MIC [10] [µg/mL] | SMILES | HD100 [6] [µM] |
| --- | --- | --- | --- | --- | --- | --- | --- | --- | --- | --- |
| 8 (≈ 5.06 µM) | 64 (≈ 40.5 µM) | > 64 | 8 (≈ 5.06 µM) | 16 (≈ 10.1 µM) | 32 (≈ 20.2 µM) | 32 (≈ 20.2 µM) | 16 (≈ 10.1 µM) | 8 (≈ 5.06 µM) | CC(C)C[C@@H]1NC(=O)[C@H](CCCN)NC(=O)[C@H](C(C)C)NC(=O)[C@@H]2CCCN2C(=O)[C@@H](Cc2ccccc2)NC(=O)[C@H](CC(C)C)NC(=O)[C@H](CCCN)NC(=O)[C@H](C(C)C)NC(=O)[C@H](CCCN)NC(=O)[C@H](CC(C)C)NC(=O)[C@@H]2CCCN2C(=O)[C@@H](Cc2ccccc2)NC(=O)[C@H](C(C)C)NC(=O)[C@@H](CCCN)NC1=O | 125 |
| 8 (≈ 5.34 µM) | 8 (≈ 5.34 µM) | > 64 | 16 (≈ 10.7 µM) | 8 (≈ 5.34 µM) | 16 (≈ 10.7 µM) | 16 (≈ 10.7 µM) | 4 (≈ 2.67 µM) | 4 (≈ 2.67 µM) | CC(C)C[C@@H]1NC(=O)[C@H](CCCN)NC(=O)[C@H](C(C)C)NC(=O)[C@@H]2CCCN2C(=O)[C@@H](Cc2ccccc2)NC(=O)[C@H](CC(C)C)NC(=O)[C@H](CCCN)NC(=O)[C@H](C(C)C)NC(=O)[C@H](CCCN)NC(=O)[C@H](CC(C)C)NC(=O)[C@@H]2O[C@H](CNC(=O)[C@H](C(C)C)NC(=O)[C@H](CCCN)NC1=O)[C@@H](O)[C@@H]2O | 31.3 |
| 4 (≈ 2.52 µM) | 16 (≈ 10.1 µM) | > 64 | 16 (≈ 10.1 µM) | 8 (≈ 5.04 µM) | 16 (≈ 10.1 µM) | 16 (≈ 10.1 µM) | 4 (≈ 2.52 µM) | 4 (≈ 2.52 µM) | CC(C)C[C@@H]1NC(=O)[C@H](CCCN)NC(=O)[C@H](C(C)C)NC(=O)[C@@H]2CCCN2C(=O)[C@@H](Cc2ccccc2)NC(=O)[C@H](CC(C)C)NC(=O)[C@H](CCCN)NC(=O)[C@H](C(C)C)NC(=O)[C@H](CCCN)NC(=O)[C@H](CC(C)C)NC(=O)[C@@H]2O[C@H](CNC(=O)[C@H](C(C)C)NC(=O)[C@H](CCCN)NC1=O)[C@@H](OCc1ccccc1)[C@@H]2O | 15.6 |
